Data taken from ChEMBL document CHEMBL2417468, “4β-[4'-(1-(Aryl)ureido)benzamide]podophyllotoxins as DNA topoisomerase I and IIα inhibitors and apoptosis inducing agents” (2013).
Activity calls are given as the source filed them. The rule behind the calls is not given here.

Columns and labels:
[1] = test system: COLO 205; test: Cytotoxicity against human COLO205 cells assessed as cell viability at 2 to 4 uM after 24 hrs by MTT assay; format: functional, cell-based
In short: (§1)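 Colo-205 (RPMI, 10% FCS) and MDA-MB-231 (DMEM, 2 mM glutamax, 10% FCS, penicillin/streptomycin) seeded at 1 104 cells/well, 18 h preincubation; fresh medium with compound at 0.5, 1, 2 and 4 µM for 24 h at 37 °C; MTT 2 h, formazan solubilised, OD 570 nm; DMSO ≤0.25%, DMSO-only wells as untreated control.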

[2] = test system: KB; test: Growth inhibition of human KB cells after 48 hrs by sulforhodamine B assay; format: functional
[3] = test system: COLO 205; test: Induction of apoptosis in human COLO205 cells assessed as blebbing at 2 to 4 uM after 24 hrs by Hoechst staining-based confocal microscopic analysis; format: functional, cell-based
In short: (§2)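 Colo-205 cells on coverslips treated 24 h at 2 and 4 µM, 4% paraformaldehyde fixed 15 min, RNase-treated 30 min at 37 °C, Hoechst-stained; nuclear morphology (fragmentation, blebbing) by confocal microscopy versus untreated cells.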

[4] = test system: HOP-62; test: Growth inhibition of human HOP62 cells after 48 hrs by sulforhodamine B assay; format: functional; conditions: HOP-62, 48 h
[5] = test system: COLO 205; test: Growth inhibition of human COLO205 cells after 48 hrs by sulforhodamine B assay; format: functional; conditions: COLO 205, 48 h
[6] = test system: COLO 205; test: Induction of apoptosis in human COLO205 cells assessed as caspase-3 activation at 2 uM after 24 hrs by Western blotting analysis; format: functional, cell-based
In short: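 Colo-205 cells grown to 80% confluency, 2 µM final for 24 h; RIPA lysates with protease inhibitors, Bradford-quantified, 50 µg protein per lane on 12% SDS-PAGE, PVDF transfer, probed overnight at 4 °C for active caspase-3, β-actin as loading control, chemiluminescent detection.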

[7] = test system: COLO 205; test: Cytotoxicity against human COLO205 cells assessed as reduction in cellular ATP level at 2 uM after 24 hrs by bioluminescence assay; format: functional, cell-based
In short: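 Colo-205 cells exposed 24 h at 2 µM, lysed in ice-cold RIPA, debris spun off at 4 °C; intracellular ATP in supernatant by luciferin-luciferase bioluminescence kit; three independent experiments, mean ± S.D., untreated control.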

[8] = test system: MDA-MB-231; test: Cytotoxicity against human MDA-MB-231 cells assessed as cell viability at <0.5 to 1 uM after 24 hrs by MTT assay; format: functional, cell-based; in short: as §1
[9] = molecular target: DNA topoisomerase 2-alpha (Homo sapiens) (UniProt P11388); test: Inhibition of human topoisomerase 2alpha-mediated relaxation of supercoiled pBR322 DNA at 2 uM after 30 mins by agarose gel electrophoresis
In short: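 Purified human topoisomerase IIα (4 units) with 200 ng supercoiled pBR322 and compound at 2 µM, 30 min at 30 °C in 10 mM Tris-HCl pH 7.9, 50 mM NaCl, 5 mM MgCl2, 1 mM EDTA, 1 mM ATP, 15 µg/mL BSA; EDTA-stopped; 1% agarose gel in TAE, ethidium bromide, UV visualisation.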

[10] = test system: COLO 205; test: Cell cycle arrest in human COLO205 cells assessed as accumulation at S phase at 2 uM after 24 hrs by propidium iodide staining-based FACS flow cytometric analysis (reference value: 4.21%); format: functional
[11] = test system: COLO 205; test: Cell cycle arrest in human COLO205 cells assessed as accumulation at G2/M phase at 2 uM after 24 hrs by propidium iodide staining-based FACS flow cytometric analysis (reference value: 29.52%); format: functional
[12] = Growth inhibition of human DWD cells after 48 hrs by sulforhodamine B assay; format: functional
[13] = test system: COLO 205; test: Cell cycle arrest in human COLO205 cells assessed as accumulation at G0/G1 phase at 2 uM after 24 hrs by propidium iodide staining-based FACS flow cytometric analysis (reference value: 65.23%); format: functional
[14] = test system: ZR-75-1; test: Growth inhibition of human ZR-75-1 cells after 48 hrs by sulforhodamine B assay; format: functional; conditions: ZR-75-1, 48 h
[15] = test system: A2780; test: Growth inhibition of human A2780 cells after 48 hrs by sulforhodamine B assay; format: functional; conditions: A2780, 48 h
[16] = test system: MCF7; test: Growth inhibition of human MCF7 cells after 48 hrs by sulforhodamine B assay; format: functional; conditions: MCF7, 48 h
[17] = molecular target: T1, DNA topoisomerase 1 (Homo sapiens) (UniProt P11387); test: Inhibition of human topoisomerase 1-mediated relaxation of supercoiled pBR322 DNA at 2 uM after 30 mins by agarose gel electrophoresis
T1 sequence (whole entry): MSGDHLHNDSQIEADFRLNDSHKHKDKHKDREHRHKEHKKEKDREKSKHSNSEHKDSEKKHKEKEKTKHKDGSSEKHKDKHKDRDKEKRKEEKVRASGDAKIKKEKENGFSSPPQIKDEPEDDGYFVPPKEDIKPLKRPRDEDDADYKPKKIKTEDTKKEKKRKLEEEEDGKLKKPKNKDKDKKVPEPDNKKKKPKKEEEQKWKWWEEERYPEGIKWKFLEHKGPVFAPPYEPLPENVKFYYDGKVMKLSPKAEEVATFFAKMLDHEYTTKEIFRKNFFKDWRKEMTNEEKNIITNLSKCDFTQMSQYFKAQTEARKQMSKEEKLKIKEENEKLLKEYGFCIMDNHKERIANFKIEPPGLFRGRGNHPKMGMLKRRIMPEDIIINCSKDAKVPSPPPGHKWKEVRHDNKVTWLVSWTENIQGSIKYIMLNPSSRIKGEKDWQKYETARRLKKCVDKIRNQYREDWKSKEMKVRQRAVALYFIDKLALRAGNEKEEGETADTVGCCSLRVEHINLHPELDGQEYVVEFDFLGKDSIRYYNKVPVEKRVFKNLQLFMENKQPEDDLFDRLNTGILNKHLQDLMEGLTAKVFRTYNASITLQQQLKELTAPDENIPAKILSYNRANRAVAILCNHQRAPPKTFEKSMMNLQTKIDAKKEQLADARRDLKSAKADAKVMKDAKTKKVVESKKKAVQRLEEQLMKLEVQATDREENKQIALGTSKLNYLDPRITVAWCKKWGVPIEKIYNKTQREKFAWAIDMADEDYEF
In short: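 500 ng supercoiled pBR322 with 0.4 units recombinant human topoisomerase I, compound at 2 µM, 30 min at 37 °C in 10 mM Tris-HCl pH 7.9, 150 mM NaCl, 0.1% BSA, 1 mM spermidine, 5% glycerol; stopped with sarcosyl/dye; relaxation read on 1% agarose gel; camptothecin as reference.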

[18] = Growth inhibition of human Gurav cells after 48 hrs by sulforhodamine B assay; format: functional
[19] = test system: COLO 205; test: Cytotoxicity against human COLO205 cells assessed as viable cells at 2 uM after 24 hrs by trypan blue exclusion assay; format: functional, cell-based
In short: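 Colo-205 cells treated 24 h at 1, 2 and 4 µM, trypsinised, mixed with 0.4% trypan blue (10 µl per 100 µl cells), counted on haemocytometer; percentage dead cells calculated; triplicate samples.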

[20] = test system: A549; test: Growth inhibition of human A549 cells after 48 hrs by sulforhodamine B assay; format: functional; conditions: A549, 48 h
[21] = test system: COLO 205; test: Induction of apoptosis in human COLO205 cells assessed as DNA fragmentation at 2 to 4 uM after 24 hrs by Hoechst staining-based confocal microscopic analysis; format: functional, cell-based; in short: as §2
[22] = test system: SiHa; test: Growth inhibition of human SiHa cells after 48 hrs by sulforhodamine B assay; format: functional
[23] = test system: COLO 205; test: Cytotoxicity against human COLO205 cells assessed as cell viability at <0.5 to 1 uM after 24 hrs by MTT assay; format: functional, cell-based; in short: as §1
[24] = test system: MDA-MB-231; test: Cytotoxicity against human MDA-MB-231 cells assessed as cell viability at 2 to 4 uM after 24 hrs by MTT assay; format: functional, cell-based; in short: as §1
[25] = test system: COLO 205; test: Induction of apoptosis in human COLO205 cells assessed as caspase-3 activation at 2 uM after 24 hrs by ELISA; format: functional, cell-based
In short: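 Colo-205 cells exposed 24 h at 2 µM; lysates in 2X reaction buffer with DTT plus caspase substrate, 1 h at 37 °C; fluorescence read at ex 400/em 505 nm; three independent experiments, mean ± S.D., versus untreated control.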

Sequence of DNA topoisomerase 2-alpha (Homo sapiens) (P11388 whole entry): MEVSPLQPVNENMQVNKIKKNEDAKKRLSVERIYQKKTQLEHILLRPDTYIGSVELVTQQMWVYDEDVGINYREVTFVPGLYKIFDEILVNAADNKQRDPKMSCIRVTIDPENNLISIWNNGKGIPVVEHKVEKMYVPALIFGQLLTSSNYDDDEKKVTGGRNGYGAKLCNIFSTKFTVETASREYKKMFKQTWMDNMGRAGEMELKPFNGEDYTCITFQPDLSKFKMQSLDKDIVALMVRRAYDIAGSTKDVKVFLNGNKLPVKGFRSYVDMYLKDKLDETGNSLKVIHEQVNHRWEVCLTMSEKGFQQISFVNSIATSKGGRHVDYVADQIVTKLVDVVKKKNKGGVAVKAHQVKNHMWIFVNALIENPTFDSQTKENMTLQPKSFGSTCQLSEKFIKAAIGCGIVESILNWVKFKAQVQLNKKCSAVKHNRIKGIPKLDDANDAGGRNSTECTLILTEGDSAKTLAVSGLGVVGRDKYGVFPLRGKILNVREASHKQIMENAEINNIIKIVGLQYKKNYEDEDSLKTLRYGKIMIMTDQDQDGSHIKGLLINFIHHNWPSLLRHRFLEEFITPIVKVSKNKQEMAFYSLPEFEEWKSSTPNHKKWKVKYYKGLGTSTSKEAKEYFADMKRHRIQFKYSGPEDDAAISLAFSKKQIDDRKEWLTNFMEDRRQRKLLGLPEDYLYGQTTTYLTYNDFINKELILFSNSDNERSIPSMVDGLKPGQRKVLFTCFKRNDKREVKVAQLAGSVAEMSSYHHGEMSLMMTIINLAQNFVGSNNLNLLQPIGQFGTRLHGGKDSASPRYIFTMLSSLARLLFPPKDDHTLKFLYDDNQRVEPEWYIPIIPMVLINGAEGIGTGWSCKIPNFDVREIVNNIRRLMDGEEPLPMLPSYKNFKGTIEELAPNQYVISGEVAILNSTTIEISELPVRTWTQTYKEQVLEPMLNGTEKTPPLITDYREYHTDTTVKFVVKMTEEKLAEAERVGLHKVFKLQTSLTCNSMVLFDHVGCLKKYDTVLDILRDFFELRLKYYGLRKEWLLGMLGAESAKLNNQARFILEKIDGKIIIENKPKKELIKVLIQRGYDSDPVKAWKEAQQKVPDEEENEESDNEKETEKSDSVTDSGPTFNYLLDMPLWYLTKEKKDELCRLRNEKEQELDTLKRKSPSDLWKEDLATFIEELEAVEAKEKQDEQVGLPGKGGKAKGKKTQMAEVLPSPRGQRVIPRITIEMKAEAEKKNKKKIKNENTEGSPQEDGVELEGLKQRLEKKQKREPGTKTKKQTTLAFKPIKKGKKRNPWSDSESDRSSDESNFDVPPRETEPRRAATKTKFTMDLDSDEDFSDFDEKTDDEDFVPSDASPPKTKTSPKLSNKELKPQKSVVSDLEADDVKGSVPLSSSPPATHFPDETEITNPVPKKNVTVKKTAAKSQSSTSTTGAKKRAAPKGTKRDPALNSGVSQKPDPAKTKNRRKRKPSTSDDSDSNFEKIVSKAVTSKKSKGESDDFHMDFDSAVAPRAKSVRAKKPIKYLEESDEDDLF

SMILES | Activity [1] | GI50 [2] | Activity [3] | GI50 [4] | GI50 [5] | Activity [6] | Activity [7] | Activity [8] | Percent of cells in S phase [10] | Activity [11] | GI50 [12] | Activity [13] | GI50 [14] | GI50 [18] | Activity [19] | GI50 [20] | Activity [21] | GI50 [22] | Activity [23] | Activity [24] | further results
COc1cc([C@@H]2c3cc4c(cc3[C@@H](NC(=O)c3ccc(NC(=O)Nc5ccc(Cl)cc5)cc3)[C@H]3COC(=O)[C@H]23)OCO4)cc(OC)c1OC | Active | inactive | Active | 170 nM | 10 nM | Active | Active | inactive | 4.83% | 17.06% | 100 nM | 78.12% | 130 nM | 1970 nM | Active | 2140 nM | Active | inactive | inactive | Active | Inhibition of relaxation (qualitative call) [9]: Active; GI50 [15]: 2200 nM; GI50 [16]: 110 nM; inhibition [17]: Active; Activity [25]: Active
COc1cc([C@@H]2c3cc4c(cc3[C@@H](O[C@@H]3O[C@@H]5CO[C@@H](C)O[C@H]5[C@H](O)[C@H]3O)[C@H]3COC(=O)[C@H]23)OCO4)cc(OC)c1O [ETOPOSIDE] | Active | 310 nM | Active | 800 nM | 130 nM | Active | Active | inactive | 7.36% | 49.63% | 620 nM | 42.68% | 200 nM | 510 nM | Active | 3080 nM | Active | 3.11 µM | inactive | Active | Activity [25]: Active
